For five compounds, Activity, IC50 and ED50 results are on record in ChEMBL document CHEMBL1131069 (J Med Chem, 1998).

pIC50: −log10 of the molar value.

Data set [1] concerns Mus musculus. Description: Anticonvulsant activity determined at 30 minutes after the administration of compound using MES test. (++= signify activity at 100 mg/kg). Type of data set: functional, organism-based. The arrangement: dose 100 mg/kg. A digest of the protocol:
(§1)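 Male CF-1 albino mice (18-25 g) dosed intraperitoneally at 30, 100 or 300 mg/kg. Protection against maximal electroshock-induced seizures was scored 30 min or 4 h after dosing.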

The test system of data set [2] is Mus musculus. In words: Anticonvulsant activity determined at 4 hours after the administration of compound using MES test.(++= signify activity at 100 mg/kg). Type of data set: functional, organism-based. The arrangement: dose 100 mg/kg. The method, boiled down:
as §1

The subject of data set [3] is Mus musculus. In words: Anticonvulsant activity determined at 4 hours after the administration of compound using sc Ptz test.(+ = signify activity at 300 mg/kg). Type of data set: functional, organism-based. The arrangement: dose 300 mg/kg. A digest of the protocol:
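Male CF-1 mice (18-25 g) dosed ip at 30, 100 or 300 mg/kg. Pentylenetetrazol in 0.9% NaCl was injected sc at 0.01 mL/g. Tests were run 30 min or 4 h after dosing.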

Data set [4] relates to Rattus norvegicus. Description: Anticonvulsant activity was determined in rats at a dose of 30 mg/kg after 1 hour by MES test. (++++ denotes activity in 75-100% of administered animals). The arrangement: dose 30 mg/kg. Type of data set: functional, organism-based.
Data set [5] relates to Rattus norvegicus. In words: Anticonvulsant activity was determined in rats at a dose of 30 mg/kg after 4 hour by MES test. (++++ denotes activity in 75-100% of administered animals). Type of data set: functional, organism-based. Also on record: dose 30 mg/kg.
Data set [6] can be described thus: Apparent IC50 value by [3H]batrachotoxinin-A-20-alpha-benzoate-binding test performed in rat brain synaptosomes. Type of data set: subcellular. The method, boiled down: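 Rat brain synaptosomes, about 400 µg protein per assay, incubated 2 h at 37 °C, pH 7.4, in choline chloride/HEPES/glucose/KCl medium with 10 nM [³H]batrachotoxinin-A-20α-benzoate and scorpion venom. Stopped with cold-free choline chloride/HEPES/CaCl₂/MgSO₄ washes, filtered on GF/B, bound radioactivity counted. Protein by Bradford. Apparent IC50 from quadruplicate measurements, mean ± SD.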

Data set [7] is described as follows: Neurotoxicity determined at 30 minutes after the administration of compound by rotarod test.(- denotes activity at 300 mg/kg). Type of data set: toxicity, organism-based. The arrangement: dose 300 mg/kg. Particulars: mouse, in vivo, 0.5 h. A digest of the protocol:
(§2)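 Male CF-1 mice dosed ip at 30, 100 or 300 mg/kg and tested 30 min or 4 h later on a 1-in. knurled rod turning at 6 rpm. A deficit was failure to stay on the rod for 1 min in each of three trials. Coding: ++ 100, + 300 mg/kg; - means none at 300 mg/kg.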

Data set [8] is described as follows: Neurotoxicity determined at 4 hours after the administration of compound by rotarod test(+ = signify activity at 300 mg/kg). The arrangement: dose 300 mg/kg. Type of data set: toxicity, organism-based. The following applies: mouse, in vivo. The method, boiled down:
as §2

Data set [9] has as its system Rattus norvegicus. In words: Anticonvulsant ED50 activity by MES test in rats dosed orally. Type of data set: functional. Particulars: po. The method, boiled down:
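Male Sprague-Dawley rats (100-150 g) dosed orally. ED50 is the dose protecting 50% of animals against maximal electroshock-induced seizures. […]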

Data set [10] relates to Mus musculus. In words: Anticonvulsant activity determined at 30 minutes after the administration of compound using MES test. (+ = signify activity at 300 mg/kg). Type of data set: functional, organism-based. The arrangement: dose 300 mg/kg. The method, boiled down:
as §1

Data set [11] in a line: Neurotoxicity determined at 30 minutes after the administration of compound by rotarod test.(+ = signify activity at 300 mg/kg). The following applies: mouse, in vivo, 0.5 h. Also on record: dose 300 mg/kg. Type of data set: toxicity, organism-based. The method, boiled down:
as §2
On the technique in general: In the rotarod test animals must keep their balance on a rotating rod.

Data set [12] can be described thus: Neurotoxicity determined at 4 hours after the administration of compound by rotarod test (+ = signify activity at 300 mg/kg). Type of data set: toxicity, organism-based. Also on record: dose 300 mg/kg. The following applies: mouse, in vivo. A digest of the protocol:
as §2

Data set [13] in a line: Toxicity was determined in rats at a dose of 30 mg/kg after 4 hour. (- denotes no activity in administered animals). Type of data set: organism-based. Also on record: dose 30 mg/kg. The following applies: rat, in vivo. A digest of the protocol:
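Male Sprague-Dawley rats given a single oral dose of 30 mg/kg and assessed for toxicity 4 h after dosing, with at least four animals per time point. Score is the fraction of animals affected (+ 0-25%); - means no toxicity.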

Data set [14] concerns Rattus norvegicus. In words: Anticonvulsant activity was determined in rats at a dose of 30 mg/kg after 15 minutes by MES test. (++++ denotes activity in 75-100% of administered animals). Type of data set: functional, organism-based. Also on record: dose 30 mg/kg.
Data set [15] can be described thus: Neurotoxicity determined at 4 hours after the administration of compound by rotarod test(- denotes activity at 300 mg/kg). The following applies: mouse, in vivo. The arrangement: dose 300 mg/kg. Type of data set: toxicity, organism-based. A digest of the protocol:
as §2

Data set [16] concerns Mus musculus. In words: Anticonvulsant activity determined at 4 hours after the administration of compound using MES test. (++= signify activity at 100 mg/kg). Type of data set: functional, organism-based. The arrangement: dose 100 mg/kg. A digest of the protocol:
as §1

A short description of data set [17]: Neurotoxicity determined at 30 minutes after the administration of compound by rotarod test. (+ = signify activity at 300 mg/kg). Particulars: mouse, in vivo, 0.5 h. Type of data set: toxicity, organism-based. The arrangement: dose 300 mg/kg. The method, boiled down:
as §2

Data set [18] in a line: Neurotoxicity determined at 4 hours after the administration of compound by rotarod test (- denotes activity at 300 mg/kg). Type of data set: toxicity, organism-based. Particulars: mouse, in vivo. The arrangement: dose 300 mg/kg. The method, boiled down:
as §2

Regarding `Cc1cccc(C)c1N1C(=O)c2ccc([N+](=O)[O-])cc2C1=O`, the Activity entry in the data set with Mus musculus [1] is “Activity at 300 mg/kg”; with Mus musculus [2] it was “Activity at 300 mg/kg”; in the data set on Mus musculus [3] it was “Activity at 300 mg/kg”; with Rattus norvegicus [4], “++”; with Rattus norvegicus [5] it was “++”; in [7], “Activity at 300 mg/kg”. In [8], the Activity entry was “Activity at 300 mg/kg”. The pIC50 in [6] was 3.74. For the same compound, the ED50 in the data set on Rattus norvegicus [9] was 131 µmol/kg.

With `O=C1NC(=O)C(c2ccccc2)(c2ccccc2)N1` [PHENYTOIN], the pIC50 in data set [6] was 6.07. The compound further registered an ED50 with Rattus norvegicus [9] of 121 µmol/kg.

Turning to `CC1(C)CC(NC(=O)c2ccc([N+](=O)[O-])cc2)CC(C)(C)N1`, the Activity result (in the data set on Mus musculus [10]; in [11]; in data set [12]; in [13]) was “signifies activity at 300 mg/kg” throughout. Further, the negative-log IC50 (pIC50) in [6] is 4.59. In the data set on Rattus norvegicus [9], this compound had an ED50 greater than 650 µmol/kg.

For the compound `Cc1cccc(C)c1NC(=O)c1ccc(N)cc1` [AMELTOLIDE], the Activity result is “Activity at 300 mg/kg” in the data set on Mus musculus [2]; “++” in the data set on Rattus norvegicus [5]; “++” with Rattus norvegicus [14]; “Activity at 300 mg/kg” in [7]; “Activity at 300 mg/kg” in data set [15]; “Activity at 300 mg/kg” in [13]. In addition, the 50% effect level with Rattus norvegicus [9] (ED50) was put at a dose of 135 µmol/kg.

As to `Cc1cccc(C)c1NC(=O)c1ccc([N+](=O)[O-])cc1`, the Activity entry in the data set on Mus musculus [16] is “Activity at 300 mg/kg”; in the data set on Rattus norvegicus [14] it was “++”; in [17], “Activity at 300 mg/kg”; in [18], “Activity at 300 mg/kg”; in [13], “Activity at 300 mg/kg”. The pIC50 in data set [6] is 6.60. The 50% effect level with Rattus norvegicus [9] (ED50) was put at a dose of 52.3 µmol/kg.

The term pIC50 denotes −log10 of the IC50, conventionally taken in molar units. In general, ED50 refers to the dose that gives a 50% effect, or the effect in half of the subjects. Lower therefore signals an effect at a small dose.
